Experimental findings from ChEMBL document CHEMBL3792357, “4,6-Diphenylpyridines as Promising Novel Anti-Influenza Agents Targeting the PA-PB1 Protein-Protein Interaction: Structure-Activity Relationships Exploration with the Aid of Molecular Modeling” (J Med Chem, 2016) are described below.

Some results are limits rather than exact numbers.

Data set [1] in a line: Selectivity index, ratio of CC50 for MDCK cells to EC50 for Influenza A virus PR/8/34 infected in MDCK cells. Type of data set: toxicity, cell-based. The note with it: dog, read-out: Ratio CC50/EC50.
Data set [2] is described as follows: Cytotoxicity against MDCK cells assessed as decrease in cell viability after 48 hrs by MTT assay. In kind it is cell-based, Canis lupus familiaris. The following applies: dog. The method, boiled down: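 MDCK cells at 5x10³/well exposed to 2-fold serial dilutions from 250 µM for 48 h. MTT (5 mg/mL) for 4 h at 37 °C, solubilisation 3 h, A620. DMSO wells = 100% viable; CC50 = concentration giving 50% viability loss. Mean ± SD, ≥3 independent experiments in duplicate.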

Data set [3] in a line: Cytotoxicity against HEK293T cells assessed as decrease in cell viability after 24 hrs by MTT assay. In kind it is cell-based, HEK-293T. The note with it: human. The procedure, abridged: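 HEK 293T cells at 2x10⁴/well exposed to 2-fold serial dilutions from 250 µM for 24 h. MTT (5 mg/mL) for 4 h at 37 °C, solubilisation 3 h, absorbance at 620 nm. DMSO wells set as 100% viability; CC50 = 50% viability decrease. Mean ± SD, ≥3 independent experiments in duplicate.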

Data set [4] relates to Influenza A virus. The experiment in a line: Antiviral activity against Influenza A virus PR/8/34 infected in MDCK cells assessed as inhibition of plaque formation treated for 1 hr measured after 2 days by toluidine blue staining-based assay. The following applies: A/Puerto Rico/8/1934(H1N1). In kind it is functional, organism-based. The procedure, abridged: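 MDCK confluent monolayers infected with PR8 (H1N1) at 40 PFU/well in DMEM with 1 µg/ml TPCK-trypsin, 0.14% BSA and compound, 1 h at 37 °C. Overlay of the same medium plus 1.2% Avicel and compound. After 2 days, fixed in 4% formaldehyde, stained with 0.1% toluidine blue and plaques counted. EC50 = 50% plaque inhibition. Ribavirin and oseltamivir as references. Mean ± SD, ≥3 independent experiments in duplicate.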

Data set [5] is described as follows: Inhibition of Influenza A virus RdRp transfected in HEK293T cells at 24 hrs by dual luciferase reporter gene-based minireplicon assay. Type of data set: cell-based. The note with it: HEK-293T. The method, boiled down:
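HEK 293T seeded at 2x10⁵/well; 24 h later calcium-phosphate transfected with PB1, PB2, PA and NP plasmids (100 ng/well each), pPolI-Flu-ffLuc (50 ng/well) and pRL-SV40 normaliser (50 ng/well) with compound or DMSO. Medium with compound replaced at 4 h; firefly/Renilla luciferase read at 24 h. Ribavirin reference. Mean ± SD, ≥2 experiments in duplicate.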
A general note: In a reporter assay the amount or activity of a reporter protein is the signal.

Data set [6] deals with PA/PB1 (Influenza A virus (A/Puerto Rico/8/1934(H1N1)), UniProt P03431+P03433). Description: Inhibition of Influenza A virus PR/8/34 6His-tagged PA (239 to 716 residues) interaction with GST-tagged PB1 (1 to 25 residues) expressed in Escherichia coli compound treated in PBS buffer measured after overnight incubation by ELISA. The method, boiled down:
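Plates coated with 400 ng E. coli-expressed 6His-PA(239–716) for 3 h at 37 °C, then blocked with 2% BSA/PBS for 1 h. Then 200 ng GST-PB1(1–25) (GST as control) with compound or DMSO in PBS, overnight at room temperature. Detection with HRP anti-GST mAb and TMB, OD 450 nm. DMSO = 100% interaction; PB1(1–15)-Tat as reference. Mean ± SD, ≥3 experiments in duplicate.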
On the technique in general: In an ELISA, binding on a coated surface is turned into a signal by an enzyme label.

The target is the same in data set [7]. Description: Inhibition of Influenza A virus PR/8/34 6His-tagged PA (239 to 716 residues) interaction with GST-tagged PB1 (1 to 25 residues) expressed in Escherichia coli compound treated in DMEM serum-free medium measured after overnight incubation by ELISA. The procedure, abridged: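 Same coated 6His-PA(239–716)/GST-PB1(1–25) ELISA (400 ng PA, 200 ng PB1 peptide; overnight room temperature; HRP anti-GST/TMB, OD 450), but GST-PB1 and compounds or DMSO are dissolved in serum-free DMEM instead of PBS. DMSO = 100% interaction; PB1(1–15)-Tat as positive control. IC50 from mean ± SD, ≥2 experiments in duplicate.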

Data set [8] can be described thus: Ratio of IC50 for Influenza A virus PR/8/34 6His-tagged PA (239 to 716 residues) interaction with GST-tagged PB1 (1 to 25 residues) to EC50 for Influenza A virus PR/8/34 infected in MDCK cells.

Usually CC50 stands for the concentration at which the toxic effect on the cells reaches its halfway point. The term EC50 denotes the midpoint of the concentration-response curve. Usually IC50 stands for the midpoint of a concentration-inhibition curve. A higher IC50 goes with lower potency.

For the compound `NC(=O)c1ncn([C@@H]2O[C@H](CO)[C@@H](O)[C@H]2O)n1` [RIBAVIRIN], in data set [1], the selectivity ratio was over 19.5. Besides, the CC50 at 48 h in data set [2] was over 250 µM. Further, in data set [3], the CC50 at 24 h is over 250 µM. Besides, the half-maximal effective concentration (EC50) came out at 12.8 µM in data set [4] and 23.8 µM in data set [5].

With `Cc1cccc(NC(=O)/C=C/c2nc(-c3ccccc3)cc(-c3ccccc3)c2C#N)c1`, the selectivity ratio in data set [1] was over 3.5. Moreover, in data set [6], the half-inhibitory concentration (IC50) amounted to 190 µM. Moreover, the CC50 at 48 h in data set [2] was over 250 µM. Moreover, the CC50 at 24 h in data set [3] is over 250 µM. Besides, the EC50 in data set [4] turned out to be 70.7 µM.

For `Cc1cccc(NC(=O)CSc2nc(-c3ccc(C(F)(F)F)cc3)cc(-c3ccc(C(F)(F)F)cc3)n2)c1`, the selectivity ratio in data set [1] was over 9.4. Moreover, the IC50 is 64.5 µM in data set [7] and over 200 µM in data set [6]. For the same compound, in data set [2], the CC50 at 48 h was over 250 µM. Further, the cytotoxic concentration (CC50) at 24 h in data set [3] is over 250 µM. In addition, the EC50 was 26.5 µM in data set [4] and 22 µM in data set [5].

The compound `Cc1cccc(NC(=O)CCSc2nc(-c3ccccc3)cc(-c3ccccc3)c2C#N)c1` returned a half-inhibitory concentration (IC50) in data set [6] of 122 µM. Moreover, the cytotoxic concentration (CC50) at 48 h in data set [2] is 13.9 µM. For the same compound, in data set [3], the CC50 at 24 h amounted to 150 µM. In data set [4], the concentration for a half-maximal effect (EC50) is over 10 µM.

As for `Cc1cccc(NC(=O)CSc2nc(-c3ccccc3)ccc2C#N)c1`, the concentration for half-maximal inhibition (IC50) in data set [6] is over 200 µM. Further, the half-maximal cytotoxic concentration (CC50) at 48 h in data set [2] stood at 7.1 µM. Moreover, the cytotoxic concentration (CC50) at 24 h in data set [3] was 32 µM. Moreover, the EC50 in data set [4] was over 10 µM.

Turning to `Cc1cccc(NC(=O)CNc2nc(-c3ccccc3)cc(-c3ccccc3)c2C#N)c1`, the selectivity ratio in data set [1] is over 8.7. Further, the IC50 in data set [7] and in data set [6] was over 200 µM throughout. In addition, in data set [2], the CC50 at 48 h was over 250 µM. Besides, in data set [3], the CC50 at 24 h was over 250 µM. Also, the values for the EC50 in data set [4] and in data set [5] were 28.6 µM and 46.3 µM, respectively.

For `N#Cc1cnc(-c2ccccc2)cc1-c1ccccc1`, the selectivity ratio in data set [1] was 2.3. Besides, 116 µM corresponded to half-maximal inhibition in data set [6] (IC50). Besides, the CC50 at 48 h in data set [2] amounted to 105 µM. In addition, the CC50 at 24 h in data set [3] was over 250 µM. Besides, the half-maximal effective concentration (EC50) in data set [4] was found to be 45.1 µM.

As for `Cc1cccc(NC(=O)CSc2nc(-c3ccccc3)cc(-c3ccccc3)c2C#N)c1`, the selectivity ratio in data set [1] was over 27.2. In addition, the IC50 in data set [7] was determined as 35.2 µM; in data set [6] it was 175 µM. Moreover, the 50% cytotoxic concentration (CC50) at 48 h in data set [2] was over 250 µM. In addition, in data set [3], the 50% cytotoxic concentration (CC50) at 24 h was over 250 µM. Besides, the “Ratio IC50/EC50” value in data set [8] was determined as 19. Also, the EC50 in data set [4] worked out at 9.2 µM; in data set [5], 86.6 µM.

For the compound `N#Cc1c(-c2ccccc2)cc(-c2ccccc2)nc1SCC(=O)N1CCOCC1`, in data set [1], the selectivity ratio was over 2.5. In data set [6], this compound had an IC50 of 177 µM. For the same compound, the CC50 at 48 h in data set [2] was over 250 µM. Besides, in data set [3], the CC50 at 24 h stood at 184 µM. In addition, the concentration giving a half-maximal response (EC50) in data set [4] amounted to 100 µM.

For `Cc1cccc(NC(=O)CSc2cc(-c3ccccc3)cc(-c3ccccc3)n2)c1`, the selectivity ratio in data set [1] turned out to be 20.5. Moreover, the values for the IC50 in data set [7] and in data set [6] were 40.5 µM and 52.6 µM, respectively. Moreover, in data set [2], the 50% cytotoxic concentration (CC50) at 48 h was determined as 150 µM. Also, in data set [3], the 50% cytotoxic concentration (CC50) at 24 h was over 250 µM. The values for the half-maximal effective concentration (EC50) in data set [4] and in data set [5] were 7.3 µM and 30.8 µM, respectively.

Take `Cc1cccc(NC(=O)CSc2nc(-c3ccccc3)cc(-c3ccccc3)n2)c1`: the selectivity ratio in data set [1] stood at 2.9. The half-inhibitory concentration (IC50) in data set [7] was 113 µM; in data set [6], 165 µM. Besides, the CC50 at 48 h in data set [2] was found to be 10.1 µM. Also, the cytotoxic concentration (CC50) at 24 h in data set [3] came out at 22.3 µM. In data set [8], the “Ratio IC50/EC50” value amounted to 47. Further, the concentration for a half-maximal effect (EC50) in data set [4] was determined as 3.5 µM.

In data set [6], `Cc1cccc(NC(=O)CSc2nccc(-c3ccccc3)c2C#N)c1` displayed an IC50 of over 200 µM. For the same compound, the 50% cytotoxic concentration (CC50) at 48 h in data set [2] came out at 41.5 µM. Besides, the CC50 at 24 h in data set [3] came out at 180 µM. For the same compound, the EC50 in data set [4] is over 10 µM.

With `CCOC(=O)C1=C[C@@H](OC(CC)CC)[C@H](NC(C)=O)[C@@H](N)C1` [OSELTAMIVIR], the selectivity ratio in data set [1] is over 16000. Besides, the CC50 at 48 h in data set [2] was over 250 µM. For the same compound, in data set [3], the CC50 at 24 h is over 250 µM. Besides, in data set [4], the EC50 was 0.015 µM.

For `CSCC[C@H](N)C(=O)N[C@@H](CC(=O)O)C(=O)N[C@H](C(=O)N[C@@H](CC(N)=O)C(=O)N1CCC[C@H]1C(=O)N[C@H](C(=O)N[C@@H](CC(C)C)C(=O)N[C@@H](CC(C)C)C(=O)N[C@@H](Cc1ccccc1)C(=O)N[C@@H](CC(C)C)C(=O)N[C@@H](CCCCN)C(=O)N[C@H](C(=O)N1CCC[C@H]1C(=O)N[C@@H](C)C(=O)N[C@@H](CCC(N)=O)C(=O)O)C(C)C)[C@@H](C)O)C(C)C`, in data set [1], the selectivity ratio was over 5. In addition, the results for the IC50 in data set [7] and in data set [6] were 31.7 µM and 35.9 µM, respectively. The CC50 at 48 h in data set [2] is over 250 µM. For the same compound, in data set [3], the CC50 at 24 h was over 250 µM. In addition, the concentration giving a half-maximal response (EC50) in data set [4] worked out at 49.7 µM.

In the case of `Cc1cccc(NC(=O)CCCSc2nc(-c3ccccc3)cc(-c3ccccc3)c2C#N)c1`, the selectivity ratio in data set [1] came to 5.1. The half-maximal inhibitory concentration (IC50) in data set [7] is 145 µM; in data set [6], 140 µM. In data set [2], the CC50 at 48 h turned out to be 41.5 µM. The CC50 at 24 h in data set [3] came out at 95.6 µM. For the same compound, the concentration giving a half-maximal response (EC50) in data set [4] was 8.2 µM.

Compound `CSc1nc(-c2ccccc2)cc(-c2ccccc2)c1C#N` had an IC50 in data set [6] of 195 µM. In data set [2], the cytotoxic concentration (CC50) at 48 h worked out at 125 µM. In data set [3], the CC50 at 24 h was found to be 144 µM. Besides, the EC50 in data set [4] was over 50 µM.

`Cc1cccc(NC(=O)COc2nc(-c3ccccc3)cc(-c3ccccc3)c2C#N)c1`: the selectivity ratio in data set [1] is over 2.7. The IC50 in data set [6] is over 200 µM. Moreover, in data set [2], the CC50 at 48 h is over 250 µM. In addition, the cytotoxic concentration (CC50) at 24 h in data set [3] is over 250 µM. In addition, the EC50 in data set [4] came to 93.9 µM.

`Cc1cccc(NC(=O)CCc2nc(-c3ccccc3)cc(-c3ccccc3)c2C#N)c1`: the IC50 in data set [6] is over 200 µM. For the same compound, the CC50 at 48 h in data set [2] was over 250 µM. The CC50 at 24 h in data set [3] turned out to be 140 µM. For the same compound, the EC50 in data set [4] was over 100 µM.
